Reference: ChEMBL document CHEMBL3352594 (J Med Chem, 2014)
The source made the active and inactive calls. The calls are words filed in the database; no cut-off is given here.

Key:
Macrophage [1] = test: Inhibition of LPS-induced NO production in C57BL/6 mouse macrophages preincubated with compound for 1 hr before LPS challenge measured after 24 hrs by Griess method; format: functional, cell-based; conditions: C57BL/6, Macrophage
Procedure, shortened: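 Peritoneal macrophages harvested from male C57BL/6J mice 3 days after ip thioglycollate; 1 × 10^5 cells/well in RPMI-1640 + 5% newborn calf serum, nonadherent cells removed after 2 h. Compounds added 1 h before LPS 1 μg/mL; 24 h later supernatant nitrite read by Griess reagent at 570 nm against a nitrite standard curve. IC50 from ≥2 experiments in triplicate; selectivity index = cytotoxicity IC50 / NO-inhibition IC50.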

[2] = Cytotoxicity against C57BL/6 mouse macrophages after 24 hrs by MTT assay; format: cell-based; conditions: C57BL/6, Macrophage
Procedure, shortened: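 Thioglycollate-elicited peritoneal macrophages from male C57BL/6 mice, 1 × 10^5 cells/well, adhered 2 h, then exposed to compounds 24 h. Washed, MTT (5 mg/mL in PBS) added 4 h at 37 °C, formazan dissolved in DMSO, absorbance 570 nm.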

Macrophage [3] = test: Selectivity index, ratio of IC50 for C57BL/6 mouse macrophages to IC50 for LPS-induced NO production in C57BL/6 mouse macrophages
Macrophage [4] = test: Inhibition of intrinsic NO production in C57BL/6 mouse macrophages at 10 uM measured after 24 hrs by Griess method; format: functional, cell-based
Procedure, shortened: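 Unstimulated peritoneal macrophages (no LPS) cultured 2 h, then exposed to compound at 10 μM for 24 h. Supernatant nitrite measured by Griess assay at 570 nm against a standard curve; untreated, vehicle and LPS (1 μg/mL) wells as controls. Three independent experiments, mean ± SEM.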

Macrophage [5] = test: Inhibition of LPS-induced iNOS expression in C57BL/6 mouse macrophages preincubated at 1 uM for 1 hr before LPS challenge measured after 24 hrs by immunoblotting; format: functional, cell-based
Procedure, shortened: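 Male C57BL/6 peritoneal macrophages pretreated 1 h with compound at 1 μM, then LPS 1 μg/mL for 24 h. Lysates resolved on 10% SDS-PAGE and transferred to PVDF; blots probed with rabbit anti-iNOS and anti-β-actin (1:1000, overnight 4 °C), visualized by ECL. iNOS/β-actin ratio from densitometry; three independent experiments, mean ± SEM.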

Mus musculus [6] = test: Antiinflammatory activity in Kunming mouse assessed as inhibition of croton oil-induced ear edema at 5 umol/kg, po administered before challenge relative to vehicle-treated control; format: functional
Procedure, shortened: (§1)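 Male Kunming mice; croton oil applied topically to left ear at 0.4 mg/ear. Test agent or equal-volume vehicle given 1 h before (po 5, 10, 20 μmol/kg; sc 77, 154, 308 μmol/kg). Euthanized under pentobarbital 4 h after croton oil; 8 mm ear punches weighed, left minus right weight = edema; inhibition vs vehicle group. n = 10 (po) or 8–9 (sc); mean ± SEM.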

Mus musculus [7] = test: Antiinflammatory activity in Kunming mouse assessed as inhibition of croton oil-induced ear edema at 10 umol/kg, po administered before challenge relative to vehicle-treated control; format: functional; procedure, shortened: as §1
Mus musculus [8] = test: Antiinflammatory activity in Kunming mouse assessed as inhibition of croton oil-induced ear edema at 20 umol/kg, po administered before challenge relative to vehicle-treated control; format: functional; procedure, shortened: as §1
Mus musculus [9] = test: Antiinflammatory activity in Kunming mouse assessed as inhibition of croton oil-induced ear edema at 77 umol/kg, sc administered before challenge relative to vehicle-treated control; format: functional; procedure, shortened: as §1
Mus musculus [10] = test: Antiinflammatory activity in Kunming mouse assessed as inhibition of croton oil-induced ear edema at 154 umol/kg, sc administered before challenge relative to vehicle-treated control; format: functional; procedure, shortened: as §1
Mus musculus [11] = test: Antiinflammatory activity in Kunming mouse assessed as inhibition of croton oil-induced ear edema at 308 umol/kg, sc administered before challenge relative to vehicle-treated control; format: functional; procedure, shortened: as §1
Mus musculus [12] = test: Antiinflammatory activity in specific pathogen-free COPD-like lung inflammation BALB/c mouse model assessed as inhibition of IL-8 level at 2 umol/kg/day, po for 35 days measured 24 hrs post last dose relative to vehicle-treated control; format: functional
Procedure, shortened: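 SPF male BALB/c mice (18−20 g) exposed to cigarette smoke 5 min twice daily (days 2–13, 15–35) plus 20 μg LPS in 30 μL saline (days 1, 14). Oral drug 2 μmol/kg daily for 35 days, 1 h before exposure. Killed ~24 h after last dose; lungs lavaged 3× with 0.8 mL ice-cold saline; IL-8 in BAL supernatant by ELISA; n = 8−11, mean ± SEM.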

Mus musculus [13] = test: Antiinflammatory activity in specific pathogen-free COPD-like lung inflammation BALB/c mouse model assessed as inhibition of white blood cells at 2 umol/kg/day, po for 35 days measured 24 hrs post last dose relative to vehicle-treated control; format: functional, organism-based
Procedure, shortened: (§2)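 Male SPF BALB/c mice (18−20 g) given cigarette smoke 5 min twice daily (days 2−13, 15−35) plus LPS 20 μg in 30 μL saline on days 1 and 14. Oral dosing 1 h before first exposure, daily for 35 days. BAL (3 × 0.8 mL ice-cold saline) collected about 24 h after final dose. Centrifuged pellet resuspended in 200 μL PBS and counted by hemocytometer for differential cells.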

Mus musculus [14] = test: Antiinflammatory activity in specific pathogen-free COPD-like lung inflammation BALB/c mouse model assessed as inhibition of eosinophils at 2 umol/kg/day, po for 35 days measured 24 hrs post last dose relative to vehicle-treated control; format: functional, organism-based; procedure, shortened: as §2
Mus musculus [15] = test: Antiinflammatory activity in specific pathogen-free COPD-like lung inflammation BALB/c mouse model assessed as inhibition of TNFalpha level at 2 umol/kg/day, po for 35 days measured 24 hrs post last dose relative to vehicle-treated control; format: functional, organism-based
Procedure, shortened: (§3)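 Male SPF BALB/c mice (18−20 g) exposed to cigarette smoke 5 min twice daily on days 2−13 and 15−35, with 20 μg LPS in 30 μL saline on days 1 and 14. Dosed orally 1 h before first exposure, daily for 35 days. Lungs lavaged 3× with 0.8 mL ice-cold saline about 24 h after last dose. Supernatant cytokines measured by ELISA. n = 8−11, mean ± SEM, Student's t test.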

Mus musculus [16] = test: Antiinflammatory activity in specific pathogen-free COPD-like lung inflammation BALB/c mouse model assessed as inhibition of IL-1beta level at 2 umol/kg/day, po for 35 days measured 24 hrs post last dose relative to vehicle-treated control; format: functional, organism-based; procedure, shortened: as §3
Mus musculus [17] = test: Antiinflammatory activity in specific pathogen-free COPD-like lung inflammation BALB/c mouse model assessed as inhibition of IL-6 level at 2 umol/kg/day, po for 35 days measured 24 hrs post last dose relative to vehicle-treated control; format: functional, organism-based; procedure, shortened: as §3
[18] = Toxicity in Kunming mouse administered orally as single dose measured over 14 days; format: organism-based; conditions: in vivo, po
Procedure, shortened: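 SPF Kunming mice, half male and half female, fasted 16 h with water allowed, then weighed and randomized at 10/group. Single gavage dose (0.1 mL/10 g) at various doses, with solvent-only controls. Survival monitored for 14 days.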

SMILES | IC50 (Macrophage [1]) [nM] | IC50 [2] [nM] | Ratio IC50 (Macrophage [3]) | inhibition (Macrophage [4]) | inhibition (Macrophage [5]) | other results
COC(=O)[C@]12OC[C@]34[C@H]([C@@H](O)[C@@H]1O)[C@@]1(C)CC(=O)C(O)=C(C)[C@@H]1C[C@H]3OC(=O)[C@H](OC(=O)CCC(=O)OCCCCOc1no[n+]([O-])c1S(=O)(=O)c1ccccc1)[C@@H]24 | 210 | 1200 | 5.7 |  |  | 
CC(C)=CC(=O)O[C@H]1C(=O)O[C@@H]2C[C@H]3C(C)=C(O)C(=O)C[C@]3(C)[C@H]3[C@@H](O)[C@H](OC(=O)CCC(=O)OCCCCOc4no[n+]([O-])c4S(=O)(=O)c4ccccc4)[C@]4(C(=O)O)OC[C@]32[C@@H]14 | 11000 | > 10000 |  | inactive | Active | 
COC(=O)[C@]12OC[C@]34[C@H]([C@@H](O)[C@@H]1O)[C@@]1(C)CC(=O)C(OC(=O)c5ccccc5C(=O)OCCCCOc5no[n+]([O-])c5S(=O)(=O)c5ccccc5)=C(C)[C@@H]1C[C@H]3OC(=O)[C@H](OC(=O)C=C(C)C)[C@@H]24 | 690 | 1300 | 1.9 |  |  | 
COC(=O)[C@]12OC[C@]34[C@H]([C@@H](O)[C@@H]1O)[C@@]1(C)CC(=O)C(OC(=O)CCC(=O)OCc5ccc(OCc6c(-c7ccccc7)no[n+]6[O-])cc5)=C(C)[C@@H]1C[C@H]3OC(=O)[C@H](OC(=O)C=C(C)C)[C@@H]24 | 47 | 150 | 3.2 | Active |  | 
CC(C)=CC(=O)O[C@H]1C(=O)O[C@@H]2C[C@H]3C(C)=C(OC(=O)CCC(=O)OCCCCOc4no[n+]([O-])c4S(=O)(=O)c4ccccc4)C(=O)C[C@]3(C)[C@H]3[C@@H](O)[C@H](OC(=O)CCC(=O)OCCCCOc4no[n+]([O-])c4S(=O)(=O)c4ccccc4)[C@]4(C(=O)O)OC[C@]32[C@@H]14 | 67 | > 10000 | >149 | inactive | Active | inhibition in vivo at 5 µmol/kg (Mus musculus [6]): 0.9%; inhibition in vivo at 10 µmol/kg (Mus musculus [7]): 6.4%; inhibition in vivo at 20 µmol/kg (Mus musculus [8]): 7.8%; inhibition in vivo at 77 µmol/kg (Mus musculus [9]): 31.4%; inhibition in vivo at 154 µmol/kg (Mus musculus [10]): 61%; inhibition in vivo at 308 µmol/kg (Mus musculus [11]): 76.5%; inhibition in vivo at 2 µmol/kg (Mus musculus [12]): 48%; inhibition (Mus musculus [13]): Active; inhibition (Mus musculus [14]): Active; inhibition (Mus musculus [15]): Active; inhibition (Mus musculus [16]): Active; inhibition (Mus musculus [17]): Active; LD50 at 336 h [18]: > 3850 µmol/kg
CC(C)=CC(=O)O[C@H]1C(=O)O[C@@H]2C[C@H]3C(C)=C(O)C(=O)C[C@]3(C)[C@H]3[C@@H](O)[C@H](O)[C@]4(C(=O)O)OC[C@]32[C@@H]14 | > 10000 | > 10000 |  | Active | Active | 
CC(C)=CC(=O)O[C@H]1C(=O)O[C@@H]2C[C@H]3C(C)=C(O)C(=O)C[C@]3(C)[C@H]3[C@@H](O)[C@H](O)[C@]4(C(=O)OCc5ccc(OCc6c(-c7ccccc7)no[n+]6[O-])cc5)OC[C@]32[C@@H]14 | 2200 | 3900 | 1.8 |  |  | 
CC(C)=CC(=O)O[C@H]1C(=O)O[C@@H]2C[C@H]3C(C)=C(OC(=O)CCC(=O)OCCCCOc4no[n+]([O-])c4S(=O)(=O)c4ccccc4)C(=O)C[C@]3(C)[C@H]3[C@@H](O)[C@H](O)[C@]4(C(=O)O)OC[C@]32[C@@H]14 | 1300 | > 10000 | >7.6 | inactive | Active | 
COC(=O)[C@]12OC[C@]34[C@H]([C@@H](O)[C@@H]1O)[C@@]1(C)CC(=O)C(O)=C(C)[C@@H]1C[C@H]3OC(=O)[C@H](OC(=O)C=C(C)C)[C@@H]24 [BRUSATOL] | 50 | 140 |  |  |  | inhibition in vivo at 5 µmol/kg (Mus musculus [6]): 24.3%; inhibition in vivo at 10 µmol/kg (Mus musculus [7]): 27.1%; inhibition in vivo at 20 µmol/kg (Mus musculus [8]): 46.8%; inhibition in vivo at 2 µmol/kg (Mus musculus [12]): 46%
CC(C)=CC(=O)O[C@H]1C(=O)O[C@@H]2C[C@H]3C(C)=C(O)C(=O)C[C@]3(C)[C@H]3[C@@H](O)[C@H](O)[C@]4(C(=O)OCCCCOc5no[n+]([O-])c5S(=O)(=O)c5ccccc5)OC[C@]32[C@@H]14 | 1100 | 3000 | 2.7 |  |  | 
COC(=O)[C@]12OC[C@]34[C@H]([C@@H](O)[C@@H]1O)[C@@]1(C)CC(=O)C(OCc5ccc(OCc6c(-c7ccccc7)no[n+]6[O-])cc5)=C(C)[C@@H]1C[C@H]3OC(=O)[C@H](OC(=O)C=C(C)C)[C@@H]24 | 2100 | > 10000 | >4.7 |  |  | 
COC(=O)[C@]12OC[C@]34[C@H]([C@@H](O)[C@@H]1O)[C@@]1(C)CC(=O)C(O)=C(C)[C@@H]1C[C@H]3OC(=O)[C@H](OC(=O)CCC(=O)OCc1ccc(OCc3c(-c5ccccc5)no[n+]3[O-])cc1)[C@@H]24 | 380 | 820 | 2.2 |  |  | 
